A word on the Ki: it is the equilibrium dissociation constant of an inhibitor or competing ligand from its target. The IC50 is the concentration that inhibits the measured activity by half. Usually viability stands for the share of living cells, or the viability signal relative to a control. High values mean better survival, low ones a greater loss of cells.

From article PMC4303873 (Scientific Reports, 2015) come the findings set out here.

The target in one data set is mushroom tyrosinase. In words: Mushroom tyrosinase inhibition assay and IC50 determination. The data set is classed as biochemical.
A short description of a further data set: Cell viability. The data set is classed as cell-based, human. The conditions noted are these: human, normal human epidermal melanocytes. The method in brief: (§1)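 Normal human epidermal melanocytes grown in Medium 254 with HMGS. Confluent cells trypsinized, resuspended in Melanocyte Growth Medium M2 and seeded at 2 × 10^4 cells/well. After 24 h, exposed to test compound at 5 or 50 μM at 37°C for 72 h. […] Viability read by MTT.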

Data set [1] deals with Normal human epidermal melanocytes. In words: Cell viability. It is filed as cell-based. Conditions: concentration ranging from 0 to 50 μM. A digest of the protocol: as §1
Another data set has as its system zebrafish embryos. In words: Zebrafish in vivo assay. The conditions noted are these: for decrease of pigmentation level of zebrafish: 50 μM, 9 to 57 hpf (48 h exposure). The method in brief:
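Synchronized zebrafish embryos, three per well in 200 μl embryo medium. Test compound solutions (in 1% DMSO), 10–50 μM, added from 9 to 57 hpf (48 h exposure). […] At 57 hpf, embryos anesthetized in tricaine, mounted in 1% methyl cellulose and photographed under a stereomicroscope. Body pigmentation scored by phenotype and by image pixel measurement.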

Another data set deals with ICR male mice. The data set can be described thus: Acute oral toxicity study in mice. It is filed as in vivo. A digest of the protocol:
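ICR male mice (Crl:CD1), 24 animals randomized into 4 groups of six. Single oral gavage at 1500, 3000 or 6000 mg/kg, or vehicle (4% Tween 80 in water for injection), at 20 ml/kg adjusted to pre-dose body weight. Mortality checked twice daily and clinical signs once daily, SD3–SD14. Body weight taken SD1, SD8 and SD15. Gross necropsy of thoracic and abdominal cavities on SD15.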

Data set [2] concerns Normal human epidermal melanocytes. In words: Melanin quantification assay in normal human melanocytes. It is filed as cell-based. Conditions: 50 μM, 72 hours. A digest of the protocol: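 Normal human epidermal melanocytes in Medium 254 with HMGS, trypsinized into M2 medium and seeded at 1 × 10^5 cells/well. After 24 h, treated for 72 h at 37°C. […] Cell pellets dissolved in 1N NaOH at 70°C for 1 h and spun at 10,000 × g for 10 min. Supernatant OD405 measured.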

Turning to `Oc1ccc(CSCc2ccc(O)cc2)cc1` [T1, bis(4-hydroxybenzyl)sulfide], on mushroom tyrosinase (Dixon plot), the Ki amounted to 58 ± 6 nM and the type of inhibition entry is “strong competitive inhibitor”. The IC50 against mushroom tyrosinase (L-tyrosine substrate, dopachrome at 475 nm, triplicate) is 530 nM. In the data set “Cell viability”, this compound displayed a viability at 72 h, 5 µM of 99.2% and a viability at 72 h, 50 µM of 97.2%. Besides, the “cytotoxicity to normal human melanocyte cells” value in data set [1] is “non-cytotoxic”. For the same compound, in the data set with zebrafish embryos, the “decrease of pigmentation level of zebrafish” value was “about 41.4%”. In addition, the “decrease of pigmentation relative to kojic acid” value with zebrafish embryos (both at 50 μM) was 3 fold. Also, the “adverse side effects in zebrafish” value with zebrafish embryos (zebrafish, in vivo) is on record as “without any adverse side effects”. In the data set on ICR male mice (ICR mice, single oral dose), the “dose with no adverse toxic effects” value was “up to 6000 mg/kg”. Moreover, the “body weight and body gain versus control mice” value in the data set on ICR male mice (single oral dose 1500, 3000, and 6000 mg/kg) is on record as “no difference”. Besides, the “death and clinical symptoms” value in the data set with ICR male mice (single oral dose 1500, 3000, and 6000 mg/kg, 14 days observation) is “no death and abnormal clinical symptom”. In the data set with ICR male mice (single oral dose 1500, 3000, and 6000 mg/kg, SD15), the “gross lesions at necropsy” value is reported as “no observable gross lesion”.
In the case of `O=c1cc(CO)occ1O` [kojic acid, reference compound], in data set [2], the “decrease of melanin content” value is reported as “very few or no melanin content decrease”. For the same compound, in the data set with zebrafish embryos, the “decrease of pigmentation level of zebrafish” value is listed as 12.9%.
For the compound `OC[C@H]1O[C@H](Oc2ccc(O)cc2)[C@H](O)[C@@H](O)[C@@H]1O` [α-arbutin], the “decrease of melanin content” value in data set [2] was “very few or no melanin content decrease”.
As to `OC[C@H]1O[C@@H](Oc2ccc(O)cc2)[C@H](O)[C@@H](O)[C@@H]1O` [β-arbutin], in data set [2], the “decrease of melanin content” value is listed as “very few or no melanin content decrease”.
